Measurements reported in ChEMBL document CHEMBL4257549, “Design, synthesis and biological evaluation of benzimidazole-rhodanine conjugates as potent topoisomerase II inhibitors” (Medchemcomm, 2018).
pIC50: −log10 of the molar value. Activity calls are given as the source filed them. No cut-off for these calls is given here.

Experiments:
MDA-MB-231 = assay: Cytotoxicity against human MDA-MB-231 cells after 48 hrs by MTT assay; assay type: functional, cell-based; conditions: MDA-MB-231, 48 h
Procedure, shortened: (§1)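 Cells seeded at 5000 per well, left overnight, then exposed to compound at 0–50 μM for 48 h. MTT (20 μL of 2.5 mg mL−1) added for a further 4 h at 37 °C, formazan dissolved in DMSO, absorbance read at 570 nm. Quadruplicate wells, N > 2 determinations, mean IC50 taken as the concentration reducing cell number to 50%.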

A549 = assay: Cytotoxicity against human A549 cells after 48 hrs by MTT assay; assay type: functional, cell-based; conditions: A549, 48 h; procedure, shortened: as §1
HL-60 = assay: Cytotoxicity against human HL60 cells after 48 hrs by MTT assay; assay type: functional, cell-based; conditions: HL-60, 48 h; procedure, shortened: as §1
[1] = target: T1, DNA topoisomerase 1 (Homo sapiens) (UniProt P11387); assay: Inhibition of topoisomerase 1 (unknown origin)-mediated pBR322 DNA relaxation at 50 uM after 30 mins by agarose gel electrophoresis
T1 sequence (whole entry): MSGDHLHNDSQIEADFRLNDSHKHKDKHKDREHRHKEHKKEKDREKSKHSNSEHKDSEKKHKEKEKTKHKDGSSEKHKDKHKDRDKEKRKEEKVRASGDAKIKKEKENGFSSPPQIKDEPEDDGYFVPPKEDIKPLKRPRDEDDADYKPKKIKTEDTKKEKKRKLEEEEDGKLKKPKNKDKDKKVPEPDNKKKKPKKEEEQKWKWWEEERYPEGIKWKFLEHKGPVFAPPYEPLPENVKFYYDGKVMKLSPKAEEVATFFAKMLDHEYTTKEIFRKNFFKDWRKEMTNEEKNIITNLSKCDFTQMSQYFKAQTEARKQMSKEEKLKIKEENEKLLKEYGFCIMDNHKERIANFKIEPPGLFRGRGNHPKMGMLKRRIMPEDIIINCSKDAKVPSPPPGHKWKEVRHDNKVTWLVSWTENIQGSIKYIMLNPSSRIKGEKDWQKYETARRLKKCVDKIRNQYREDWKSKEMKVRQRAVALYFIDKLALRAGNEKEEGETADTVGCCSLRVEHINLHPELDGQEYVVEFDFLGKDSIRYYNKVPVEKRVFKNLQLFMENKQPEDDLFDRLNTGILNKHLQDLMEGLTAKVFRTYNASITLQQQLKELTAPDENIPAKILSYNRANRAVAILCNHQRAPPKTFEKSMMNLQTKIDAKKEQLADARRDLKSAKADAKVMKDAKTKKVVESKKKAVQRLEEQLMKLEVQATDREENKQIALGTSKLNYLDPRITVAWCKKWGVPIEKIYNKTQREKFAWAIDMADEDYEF
Procedure, shortened: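 Topo I relaxation of pBR322 with compound at 30 min, 37 °C, camptothecin positive control. Stopped with SDS/bromophenol blue/glycerol dye, run on 1% agarose in TAE for 1.5 h, Ged Red stained, UV visualized.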

Raji = assay: Cytotoxicity against human Raji cells after 48 hrs by MTT assay; assay type: functional, cell-based; procedure, shortened: as §1
PC-3 = assay: Cytotoxicity against human PC3 cells after 48 hrs by MTT assay; assay type: functional, cell-based; conditions: PC-3, 48 h; procedure, shortened: as §1
HeLa = assay: Cytotoxicity against human HeLa cells after 48 hrs by MTT assay; assay type: functional, cell-based; procedure, shortened: as §1
Homo sapiens [2] = organism: Homo sapiens; assay: Inhibition of human topoisomerase 2-mediated pBR322 DNA relaxation at 20 uM after 30 mins by agarose gel electrophoresis
Homo sapiens [3] = organism: Homo sapiens; assay: Inhibition of human topoisomerase 2-mediated pBR322 DNA relaxation at 50 uM after 30 mins by agarose gel electrophoresis
Procedure, shortened: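 Relaxation of 200 ng supercoiled pBR322 by 1 U Topo II (TopoGEN) in 20 μL buffer: 50 mM Tris-HCl pH 8.0, 150 mM NaCl, 10 mM MgCl2, 2 mM ATP, 0.5 mM DTT, 30 μg/mL BSA. Incubated 30 min at 37 °C, stopped with sarcosyl/glycerol dye. Products run on 1% agarose in TAE (1.5 h, 75 V), Ged Red stained, UV imaged; etoposide positive control.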

Homo sapiens [4] = organism: Homo sapiens; assay: Inhibition of human topoisomerase 2-mediated pBR322 DNA relaxation at 10 uM after 30 mins by agarose gel electrophoresis

Row | Structure (SMILES) | pIC50 (MDA-MB-231) | pIC50 (A549) | pIC50 (HL-60) | inhibition [1] | pIC50 (Raji) | pIC50 (PC-3) | pIC50 (HeLa) | inhibition (Homo sapiens [2]) | inhibition (Homo sapiens [3]) | inhibition (Homo sapiens [4])
1 | O=C1NC(=S)S/C1=C\c1nc2ccccc2n1Cc1ccccc1F | 4.67 | < 4.30 | 5.07 | inactive | 4.59 | < 4.30 | 4.44 | Active | – | –
2 | O=C(O)CCN1C(=O)/C(=C/c2nc3ccccc3n2Cc2ccccc2F)SC1=S | 5.02 | 4.73 | 5.24 | inactive | 4.95 | 4.54 | 4.58 | inactive | – | –
3 | Cc1ccc(Cn2c(/C=C3\SC(=S)N(CC(=O)O)C3=O)nc3ccc(Cl)cc32)cc1 | 5.40 | 5.00 | 5.55 | inactive | 5.55 | 5.82 | 4.96 | Active | Active | –
4 | O=C(O)CN1C(=O)/C(=C/c2nc3ccccc3n2Cc2ccc(C(F)(F)F)cc2)SC1=S | 4.90 | 4.60 | 5.45 | inactive | 4.73 | 4.64 | 4.67 | Active | – | –
5 | CCn1c(/C=C2\SC(=S)N(CC(=O)O)C2=O)nc2ccccc21 | 5.73 | 5.03 | 5.67 | inactive | 5.25 | 5.49 | 5.45 | inactive | Active | –
6 | COc1cc(Cn2c(/C=C3\SC(=S)N(CC(=O)O)C3=O)nc3ccccc32)cc(OC)c1 | 5.89 | 5.29 | 5.85 | – | 5.68 | 5.20 | 4.75 | Active | – | Active
7 | COc1ccc(C(=O)Cn2c(/C=C3\SC(=S)N(CC(=O)O)C3=O)nc3ccccc32)cc1 | 4.89 | 5.29 | 5.26 | inactive | 5.20 | 5.06 | 4.57 | inactive | – | –
8 | O=C(O)CN1C(=O)/C(=C/c2nc3cc(F)ccc3n2Cc2ccccc2F)SC1=S | 4.65 | 4.49 | < 4.30 | inactive | 4.69 | < 4.30 | < 4.30 | inactive | Active | –
9 | O=C(O)CN1C(=O)/C(=C/c2nc3ccccc3n2Cc2ccccc2)SC1=S | 5.74 | 5.06 | 6.02 | inactive | 5.41 | 4.97 | 4.64 | Active | Active | –
10 | O=C(O)CN1C(=O)/C(=C/c2nc3ccccc3n2Cc2ccc(F)cc2)SC1=S | 5.58 | 5.45 | 5.85 | inactive | 5.75 | 5.31 | 4.86 | Active | – | –
11 | O=C(O)CN1C(=O)/C(=C/c2nc3ccccc3n2CC(=O)c2ccc(Cl)cc2)SC1=S | 5.95 | 5.01 | 5.61 | inactive | 5.50 | 5.19 | 4.56 | Active | – | Active
12 | O=C(O)CN1C(=O)/C(=C/c2nc3ccccc3n2Cc2ccc(Br)cc2)SC1=S | 5.06 | 5.04 | 6.06 | inactive | 5.92 | 5.07 | 4.89 | Active | – | –
13 | COc1ccc2nc(/C=C3\SC(=S)N(CC(=O)O)C3=O)n(Cc3ccc(C)cc3)c2c1 | 5.42 | 4.63 | 5.72 | inactive | 4.97 | 4.79 | 5.19 | Active | Active | –
14 | O=C(O)CN1C(=O)/C(=C/c2nc3ccccc3n2Cc2ccc(Br)cc2F)SC1=S | 4.55 | 4.56 | 5.19 | inactive | 4.94 | 4.68 | < 4.30 | inactive | Active | –
15 | Cc1ccc(Cn2c(/C=C3\SC(=S)NC3=O)nc3ccccc32)cc1 | 5.19 | 5.27 | 5.58 | inactive | 5.35 | 5.01 | 4.60 | Active | – | –
16 | O=C(O)CN1C(=O)/C(=C/c2nc3ccccc3n2Cc2cccc(F)c2)SC1=S | 4.65 | 4.64 | 5.14 | inactive | 4.88 | 4.45 | < 4.30 | inactive | – | –
17 | N#Cc1ccc(Cn2c(/C=C3\SC(=S)N(CC(=O)O)C3=O)nc3ccccc32)cc1 | 4.95 | 4.58 | 5.12 | inactive | 5.01 | 4.84 | 4.79 | inactive | – | –
18 | Cc1ccc(Cn2c(/C=C3\SC(=S)N(CCC(=O)O)C3=O)nc3ccccc32)cc1 | 5.42 | 5.06 | 5.38 | inactive | 5.18 | 5.03 | 4.95 | inactive | – | –
19 | CC[C@@]1(O)C(=O)OCc2c1cc1n(c2=O)Cc2cc3ccccc3nc2-1 [CAMPTOTHECIN] | 4.78 | 5.66 | 6.38 | – | 5.49 | 4.74 | < 4.30 | – | – | –
20 | O=C(O)CN1C(=O)/C(=C/c2nc3ccccc3n2CC(=O)c2ccc(F)cc2)SC1=S | 5.20 | 4.89 | 5.40 | inactive | 5.08 | 5.01 | 4.83 | Active | – | Active
21 | COc1ccc2c(c1)nc(/C=C1\SC(=S)N(CC(=O)O)C1=O)n2Cc1ccccc1F | 4.77 | 4.74 | 5.47 | inactive | 4.94 | 4.61 | 4.65 | inactive | Active | –
22 | O=C(O)CN1C(=O)/C(=C/c2nc3ccccc3n2Cc2ccc(Cl)cc2)SC1=S | 5.25 | 4.76 | 5.58 | inactive | 4.94 | 5.01 | 5.06 | Active | – | –
23 | O=C(O)CN1C(=O)/C(=C/c2nc3ccccc3n2Cc2ccc([N+](=O)[O-])cc2)SC1=S | 5.11 | 4.94 | 5.27 | inactive | 5.60 | 5.08 | 4.73 | inactive | – | –
24 | Cc1ccc(C(=O)Cn2c(/C=C3\SC(=S)N(CC(=O)O)C3=O)nc3ccccc32)cc1 | 4.77 | 5.02 | 4.80 | inactive | 4.91 | 5.06 | 4.56 | Active | – | –
25 | O=C(O)CN1C(=O)/C(=C/c2nc3ccccc3n2Cc2ccc(F)cc2F)SC1=S | 4.94 | 4.89 | 5.19 | inactive | 5.05 | 4.66 | 4.58 | inactive | Active | –
